The values below come from ChEMBL document CHEMBL3826882, “Discovery of 1-((2R,4aR,6R,7R,7aR)-2-Isopropoxy-2-oxidodihydro-4H,6H-spiro[furo[3,2-d][1,3,2]dioxaphosphinine-7,2'-oxetan]-6-yl)pyrimidine-2,4(1H,3H)-dione (JNJ-54257099), a 3'-5'-Cyclic Phosphate Ester Prodrug of 2'-Deoxy-2'-Spirooxetane Uridine Triphosphate Useful for HCV Inhibition” (J Med Chem, 2016).

Bounds are passed on as bounds.

For data set [1], the system named is Hepatocyte. As to the kind of experiment: Prodrug conversion in human hepatocytes assessed as 2'-deoxy-2'-spirooxetane uridine triphosphate formation in presence of PDE4 inhibitor rolipram by LC-MS/MS analysis. It counts as ADME, cell-based.
Data set [2] relates to Hepatocyte. As to the kind of experiment: Prodrug conversion in human primary hepatocytes assessed as 2'-deoxy-2'-spirooxetane uridine triphosphate formation measured at 8 hrs by LC-MS/MS analysis. Format: ADME, cell-based. Put shortly:
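Hepatocyte primary cultures followed over time for triphosphate formation in cell lysates: rat and mouse up to 24 h, human up to 96 h.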

Data set [3] deals with Hepatocyte. Description: Drug level in human hepatocytes in presence of pan-CYP inhibitor 1-ABT by LC-MS/MS analysis. It counts as ADME, cell-based.
Data set [4] deals with Mus musculus. Description: Half life in homozygous cDNA-uPA chimeric SCID mouse bearing humanized hepatocytes infected with HCV assessed as 2'-deoxy-2'-spirooxetane uridine triphosphate at 50 to 200 mg/kg, po bid administered through gavage for 7 days. Format: ADME, organism-based, Hepatocyte. To be noted: 168 h.
For data set [5], the system named is Plasma. Description: Tlast in rat plasma at 50 mg/kg, po. The settings on record: in vivo. It counts as ADME, organism-based. Put shortly:
(§1)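 Single oral dose of 50 mg/kg formulated in 20% HP-β-cyclodextrin. Prodrug and its triphosphate were measured in plasma and liver (ng/mL or ng/g) over time, and Cmax, tmax, AUC, tlast and t1/2 were derived. For some analytes, data from two independent studies are reported.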

Data set [6] has as its system Hepatocyte. Description: Prodrug conversion in rat cryopreserved hepatocytes assessed as 2'-deoxy-2'-spirooxetane uridine triphosphate level per million cells at 10 uM after 8 hrs by LC-MS/MS analysis. It counts as ADME, cell-based. In outline: (§2)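 Plated cryopreserved hepatocytes (study B) incubated with 10 µM unlabeled prodrug for 2, 8 or 24 h. Triphosphate measured in cell lysates and expressed as pmol/million hepatocytes. Quantification limit 2 ng/10^6 cells.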

The test system of data set [7] is Liver. As to the kind of experiment: AUC (0 to last) in mouse liver at 50 mg/kg, po. Format: ADME, organism-based. To be noted: in vivo. In outline: (§3)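 Oral dose 50 mg/kg, formulated in 20% HP-β-cyclodextrin. Prodrug and triphosphate were measured in plasma and liver (ng/mL or ng/g). Parameters derived were Cmax, tmax, AUC0-last, AUC0-inf and t1/2. Some prodrug data come from two independent studies.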

The subject of data set [8] is Liver. Description: AUC (0 to last) in mouse liver assessed as 2'-deoxy-2'-spirooxetane uridine triphosphate at 50 mg/kg, po. Format: ADME, organism-based. To be noted: in vivo. In outline: as §3
Data set [9] relates to Hepatocyte. Description: Prodrug conversion in rat cryopreserved hepatocytes assessed as 2'-deoxy-2'-spirooxetane uridine triphosphate level per million cells at 10 uM after 2 hrs by LC-MS/MS analysis. It counts as ADME, cell-based. Put shortly: as §2
A short description of data set [10]: Half life in rat plasma at 50 mg/kg, po. It counts as ADME, organism-based. In outline: (§4)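 Single oral dose of 50 mg/kg in 20% HP-β-cyclodextrin. Prodrug and triphosphate measured in plasma and liver over time (tlast 6–30 h). Half-life, Cmax, tmax and AUC0-last derived; liver/plasma ratio taken from AUC0-last. Prodrug data pooled from two independent studies.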

Data set [11] is described as follows: Tmax in mouse liver at 50 mg/kg, po. Format: ADME, organism-based. Put shortly: as §1
The test system of data set [12] is Liver. Description: AUC (0 to last) in rat liver assessed as 2'-deoxy-2'-spirooxetane uridine triphosphate at 50 mg/kg, po. Format: ADME, organism-based. To be noted: in vivo. In outline: as §3
Data set [13] can be described thus: Cmax in mouse plasma at 50 mg/kg, po. Format: ADME, organism-based. Also noted: dose 50 mg/kg, route oral.
Data set [14] in a line: Tmax in rat plasma at 50 mg/kg, po. Format: ADME, organism-based. Put shortly:
as §1

The nature of data set [15]: Prodrug conversion in dog cryopreserved hepatocytes assessed as 2'-deoxy-2'-spirooxetane uridine triphosphate level per million cells at 10 uM after 8 hrs by LC-MS/MS analysis. It counts as ADME, cell-based, Canis lupus familiaris, Hepatocyte. Put shortly:
as §2

Data set [16] in a line: AUC (0 to last) in mouse plasma at 50 mg/kg, po. It counts as ADME, organism-based. Also noted: dose 50 mg/kg, route oral, time 0 - last. In outline: as §3
Data set [17] relates to Hepatocyte. As to the kind of experiment: Drug metabolism in human hepatocytes assessed as ((4R,5R,7R,8R)-5-(2,4-dioxo-3,4-dihydropyrimidin-1(2H)-yl)-8-hydroxy-1,6-dioxaspiro[3.4]octan-7-yl)methyl dihydrogen phosphate formation in presence of pan-PDE inhibitor ibudilast by LC-MS/MS analysis. Format: ADME, cell-based.
Data set [18] deals with Liver. As to the kind of experiment: Tlast in mouse liver at 50 mg/kg, po. Format: ADME, organism-based. To be noted: in vivo. Put shortly:
as §1

Data set [19] in a line: Tmax in dog plasma at 50 mg/kg, po. It counts as ADME, organism-based, Canis lupus familiaris. In outline: as §1
In data set [20] the test system is Liver. Description: Tmax in mouse liver assessed as 2'-deoxy-2'-spirooxetane uridine triphosphate at 50 mg/kg, po. Format: ADME, organism-based. To be noted: in vivo. In outline: as §1
A short description of data set [21]: Tmax in dog liver at 50 mg/kg, po. It counts as ADME, organism-based, Canis lupus familiaris. In outline:
as §1

A short description of data set [22]: Half life in dog plasma at 50 mg/kg, po. It counts as ADME, organism-based, Canis lupus familiaris. Put shortly: as §4
The nature of data set [23]: Prodrug conversion in dog cryopreserved hepatocytes assessed as 2'-deoxy-2'-spirooxetane uridine triphosphate level per million cells at 10 uM after 24 hrs by LC-MS/MS analysis. It counts as ADME, cell-based, Canis lupus familiaris, Hepatocyte. Put shortly:
as §2

The subject of data set [24] is Hepatitis C virus. Description: Antiviral activity against HCV genotype 3a infected in homozygous cDNA-uPA chimeric SCID mouse bearing humanized hepatocytes assessed as change in HCV RNA level in serum at 100 mg/kg, po bid administered through gavage for 7 days by RT-PCR method. Format: functional, Hepacivirus hominis, Hepatocyte. In outline:
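Male chimeric SCID cDNA-uPA+/+ mice with human hepatocyte liver (≥70% replacement by blood human albumin) and serum HCV RNA >1.0×10^6 copies/mL the week before dosing. Oral gavage for 7 days in 20% HP-β-CD, 50-200 mg/kg QD or BID. Serum sampled pre-dose on days 1, 2, 3, 5 and 7. Real-time PCR; mean change in log10 copies/mL, day 7 vs day 1 pre-dose.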

Data set [25] concerns Hepatocyte. As to the kind of experiment: Prodrug conversion in human primary hepatocytes assessed as 2'-deoxy-2'-spirooxetane uridine triphosphate level per million cells at 2 uM after 24 hrs using radiolabelled compound by LC-MS/MS analysis. Format: ADME, cell-based. In outline: (§5)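 Study A: fresh primary hepatocyte cultures from mouse, rat, dog and human incubated with tritiated prodrug at 2 or 62.5 µM for 4 or 24 h. Triphosphate in cell lysates reported as pmol/million hepatocytes. Duplicate or single measurements.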

Data set [26] deals with Hepatocyte. As to the kind of experiment: Prodrug conversion in mouse primary hepatocytes assessed as 2'-deoxy-2'-spirooxetane uridine triphosphate level per million cells at 62.5 uM after 4 hrs using radiolabelled compound by LC-MS/MS analysis. Format: ADME, cell-based. In outline:
as §5

Data set [27] relates to Hepatocyte. As to the kind of experiment: Stability in rat primary hepatocytes assessed as parent compound level at 2 to 62.5 uM after 24 hrs using radiolabeled compound by LC-MS/MS analysis. Format: ADME, cell-based. Put shortly: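 Study A: rat primary cultured hepatocytes incubated with 5'-[3H]-labelled prodrug at 2 and 62.5 µM for 4 and 24h; cell lysates profiled by LC with radioactivity detection. Cyclic monophosphate co-eluted with parent and was assessed separately by LC/MS/MS. Duplicate or single measurements.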

Data set [28] concerns Hepatocyte. As to the kind of experiment: Drug metabolism in human primary hepatocyte supernatant assessed as 1-((4R,5R,7R,8R)-8-hydroxy-7-(hydroxymethyl)-1,6-dioxaspiro[3.4]octan-5-yl)pyrimidine-2,4(1H,3H)-dione formation at 2 to 62.5 uM after 4 to 24 hrs using radiolabeled compound by HPLC analysis. Format: ADME, cell-based. The settings on record: hepatocytes. In outline:
(§6)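 Fresh primary hepatocyte cultures incubated with tritiated prodrug (5'-[3H]) at 2 and 62.5 µM for 4 and 24 h. Supernatants taken after protein precipitation and profiled by HPLC with radioactivity detection. Cell lysates profiled for metabolites by radio-LC. Cyclic monophosphate also measured by LC/MS/MS.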

The subject of data set [29] is Hepatocyte. As to the kind of experiment: Stability in mouse primary hepatocyte supernatant assessed as parent compound level at 2 uM after 4 to 24 hrs using radiolabeled compound by HPLC analysis. Format: ADME, cell-based. To be noted: hepatocytes.
Data set [30] has as its system Hepatocyte. As to the kind of experiment: Drug metabolism in mouse primary hepatocyte supernatant assessed as 1-((4R,5R,7R,8R)-8-hydroxy-7-(hydroxymethyl)-1,6-dioxaspiro[3.4]octan-5-yl)pyrimidine-2,4(1H,3H)-dione formation at 2 to 62.5 uM after 4 to 24 hrs using radiolabeled compound by HPLC analysis. It counts as ADME, cell-based. The settings on record: hepatocytes. Put shortly: as §6

In general, half-life refers to how long it takes for the measured level to halve. A higher half-life goes with slow loss. As a reminder, the Tmax is the time at which the peak concentration occurs. In general, Cmax refers to the highest concentration seen after dosing. Broadly, the AUC(0-t) is exposure summed from dosing to a finite time, without extrapolation to infinity. On to `CC(C)O[P@@]1(=O)OC[C@H]2O[C@@H](n3ccc(=O)[nH]c3=O)[C@@]3(CCO3)[C@@H]2O1`, for which the Drug metabolism result is “metabolite_notdetected” in data set [1]; “metabolite_detected” in [2]; 0.308 pmol in data set [6]; 0.181 pmol in [9]; 0.004 pmol in [15]; “metabolite_detected” in data set [17]. The Drug metabolism in data set [23] was below 2 ng. Further, in data set [3], the Drug uptake entry is reported as “Active”. Further, the t1/2 in data set [4] turned out to be 3.9 h. Further, the Tlast in [5] was determined as 30 h; in data set [18] it was 6 h. Further, the values for the AUClast in [7], in [8] and in data set [12] were 1456 ng·h/g, 126982 ng·h/g and 719469 ng·h/g, respectively. For the same molecule, the half-life in [10] was 4.8 h; in data set [22], 7.3 h. The Tmax in data set [11] was found to be 1 h; in [14], 0.5 h; in data set [19], 1.5 h; in data set [20] it was 2 h; in data set [21] it was 1 h. In [13], this molecule showed a Cmax of 851 ng/mL. This molecule also displayed an AUC(0-t) in data set [16] of 2560 ng·h/mL. The Activity in data set [24] is recorded as -1.08.
For `[3H]C1O[P@](=O)(OC(C)C)O[C@@H]2[C@@H]1O[C@@H](n1ccc(=O)[nH]c1=O)[C@@]21CCO1` (stereo not given in full), the Drug metabolism in data set [25] is 0.025 pmol; in data set [26], 0.12 pmol; in data set [28] it was “metabolite_detected”; in data set [30], “metabolite_detected”. In addition, the Stability result in data set [27] and in [29] was “Stable” in each case.
